Results: ChEMBL document CHEMBL1629483, “Synthesis of novel chiral Δ2-isoxazoline derivatives related to ABT-418 and estimation of their affinity at neuronal nicotinic acetylcholine receptor subtypes” (Eur J Med Chem, 2010)

Assays:
[1] = biological target: T1, Muscarinic acetylcholine receptor M2 (Homo sapiens) (UniProt P08172); assay: Displacement of [3H]quinuclidinyl benzylate from human muscarinic M2 receptor expressed in CHO cells at 10 uM; assay type: cell-based
T1 sequence (whole entry): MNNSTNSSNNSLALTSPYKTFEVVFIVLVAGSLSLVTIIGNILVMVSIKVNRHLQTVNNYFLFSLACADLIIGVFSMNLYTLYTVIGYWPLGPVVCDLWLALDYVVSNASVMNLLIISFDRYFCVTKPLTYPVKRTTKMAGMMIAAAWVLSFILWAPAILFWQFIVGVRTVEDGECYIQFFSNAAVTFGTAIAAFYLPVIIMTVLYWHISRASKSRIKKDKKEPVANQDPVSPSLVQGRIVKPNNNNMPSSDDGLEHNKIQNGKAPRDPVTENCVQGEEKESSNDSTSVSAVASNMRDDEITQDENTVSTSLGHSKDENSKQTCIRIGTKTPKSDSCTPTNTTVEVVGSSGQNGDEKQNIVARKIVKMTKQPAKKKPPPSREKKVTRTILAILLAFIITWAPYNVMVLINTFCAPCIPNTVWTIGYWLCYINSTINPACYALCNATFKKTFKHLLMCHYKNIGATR
Method in brief: (§1)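 Single-concentration preliminary screen on membranes of transfected CHO cells expressing human M2 or M5 receptors, labelled with [3H]quinuclidinyl benzylate. Read-out was percent inhibition of radioligand binding.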

[2] = biological target: T2, Muscarinic acetylcholine receptor M1 (Homo sapiens) (UniProt P11229); assay: Displacement of [3H]quinuclidinyl benzylate from human muscarinic M1 receptor expressed in CHO cells at 10 uM; assay type: cell-based
T2 sequence (whole entry): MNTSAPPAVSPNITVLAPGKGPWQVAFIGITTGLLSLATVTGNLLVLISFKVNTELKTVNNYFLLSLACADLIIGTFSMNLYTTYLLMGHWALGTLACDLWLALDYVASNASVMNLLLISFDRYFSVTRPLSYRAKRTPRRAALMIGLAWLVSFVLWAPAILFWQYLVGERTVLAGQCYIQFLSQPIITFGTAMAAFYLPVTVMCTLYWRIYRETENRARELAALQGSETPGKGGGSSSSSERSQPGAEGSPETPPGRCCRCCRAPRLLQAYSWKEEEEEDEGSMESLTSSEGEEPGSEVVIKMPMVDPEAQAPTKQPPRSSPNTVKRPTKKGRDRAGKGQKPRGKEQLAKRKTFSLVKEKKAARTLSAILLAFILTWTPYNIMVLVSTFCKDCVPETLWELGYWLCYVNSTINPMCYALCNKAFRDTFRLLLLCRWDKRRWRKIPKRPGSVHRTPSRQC

[3] = biological target: Neuronal acetylcholine receptor subunit alpha-7 (Rattus norvegicus, UniProt Q05941); assay: Displacement of [125I]-alpha-Bungarotoxin from alpha7 nAChR rat cortical membranes by gamma counting; assay type: cell membranes, Membrane
Method in brief: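 Rat cortex membranes, prepared by twice-repeated homogenisation and high-speed centrifugation, were pre-incubated with compound for 30 min at r.t. Filtered on PEI-soaked GF/C filters and gamma counted. Ki from three independent competition experiments, fitted together with three saturation experiments by non-linear least squares (LIGAND).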

[4] = biological target: T3, Muscarinic acetylcholine receptor M4 (Homo sapiens) (UniProt P08173); assay: Displacement of [3H]quinuclidinyl benzylate from human muscarinic M4 receptor expressed in CHO cells at 10 uM; assay type: cell-based
T3 sequence (whole entry): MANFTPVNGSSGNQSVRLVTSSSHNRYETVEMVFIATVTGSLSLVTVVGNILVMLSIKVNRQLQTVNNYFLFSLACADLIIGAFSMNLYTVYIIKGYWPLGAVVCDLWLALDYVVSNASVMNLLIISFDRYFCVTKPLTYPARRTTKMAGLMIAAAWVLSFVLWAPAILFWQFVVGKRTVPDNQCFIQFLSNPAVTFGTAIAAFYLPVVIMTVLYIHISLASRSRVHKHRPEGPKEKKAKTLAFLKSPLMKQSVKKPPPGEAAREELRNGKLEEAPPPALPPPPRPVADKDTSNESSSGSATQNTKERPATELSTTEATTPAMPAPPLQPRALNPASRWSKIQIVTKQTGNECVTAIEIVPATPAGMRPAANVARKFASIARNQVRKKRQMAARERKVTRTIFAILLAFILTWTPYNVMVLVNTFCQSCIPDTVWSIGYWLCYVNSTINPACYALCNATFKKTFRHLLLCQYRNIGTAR

[5] = biological target: Neuronal acetylcholine receptor; alpha4/beta2 (Rattus norvegicus, UniProt P09483+P12390); assay: Displacement of [3H]epibatidine from alpha4beta2 nAChR in rat cortical membranes by beta counting; assay type: cell membranes, Membrane
Method in brief: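 Rat cortex membranes were washed twice by homogenisation in pH 7.4 phosphate/1 M NaCl/EDTA/EGTA/PMSF buffer and 60,000g spins, then resuspended in pH 7 Tris buffer. Nonspecific binding used 100 nM epibatidine. Filtered on PEI-soaked GF/C. Ki from three independent competition curves (LIGAND).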

[6] = biological target: T4, Muscarinic acetylcholine receptor M5 (Homo sapiens) (UniProt P08912); assay: Displacement of [3H]quinuclidinyl benzylate from human muscarinic M5 receptor expressed in CHO cells at 10 uM; assay type: cell-based; method in brief: as §1
T4 sequence (whole entry): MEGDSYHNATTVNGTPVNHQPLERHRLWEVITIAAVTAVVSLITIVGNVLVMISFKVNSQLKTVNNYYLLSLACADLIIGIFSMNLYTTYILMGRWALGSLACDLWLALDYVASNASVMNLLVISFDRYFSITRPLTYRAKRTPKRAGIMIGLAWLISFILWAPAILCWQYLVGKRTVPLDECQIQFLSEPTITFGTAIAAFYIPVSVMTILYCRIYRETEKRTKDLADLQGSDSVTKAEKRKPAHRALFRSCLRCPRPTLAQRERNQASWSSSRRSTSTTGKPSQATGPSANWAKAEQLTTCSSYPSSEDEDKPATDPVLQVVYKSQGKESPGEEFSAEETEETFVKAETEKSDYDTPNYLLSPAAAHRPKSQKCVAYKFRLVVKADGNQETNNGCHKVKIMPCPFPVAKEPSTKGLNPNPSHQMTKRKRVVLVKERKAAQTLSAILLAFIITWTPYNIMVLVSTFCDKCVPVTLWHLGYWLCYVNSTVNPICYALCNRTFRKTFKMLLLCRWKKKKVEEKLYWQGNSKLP

[7] = biological target: Muscarinic acetylcholine receptor M3 (Homo sapiens) (UniProt P20309); assay: Displacement of [3H]quinuclidinyl benzylate from human muscarinic M3 receptor expressed in CHO cells at 10 uM; assay type: cell-based
Muscarinic acetylcholine receptor M3 (Homo sapiens), sequence (P20309 whole entry, looked up): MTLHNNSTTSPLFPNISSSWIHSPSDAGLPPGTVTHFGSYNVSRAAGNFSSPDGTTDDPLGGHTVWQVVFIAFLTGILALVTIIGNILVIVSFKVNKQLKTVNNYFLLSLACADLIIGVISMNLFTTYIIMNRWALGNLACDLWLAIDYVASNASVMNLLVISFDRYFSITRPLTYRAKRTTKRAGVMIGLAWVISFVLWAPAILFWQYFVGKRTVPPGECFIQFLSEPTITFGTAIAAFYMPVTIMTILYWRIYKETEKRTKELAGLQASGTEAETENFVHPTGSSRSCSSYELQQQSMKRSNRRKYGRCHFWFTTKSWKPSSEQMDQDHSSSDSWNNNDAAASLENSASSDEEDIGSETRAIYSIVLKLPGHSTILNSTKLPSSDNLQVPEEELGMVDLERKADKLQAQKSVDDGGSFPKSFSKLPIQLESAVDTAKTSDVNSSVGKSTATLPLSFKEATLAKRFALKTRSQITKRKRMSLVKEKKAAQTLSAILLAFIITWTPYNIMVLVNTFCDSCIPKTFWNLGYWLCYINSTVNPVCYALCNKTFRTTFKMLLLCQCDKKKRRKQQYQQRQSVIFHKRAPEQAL

Neuronal acetylcholine receptor subunit alpha-7, sequence (Q05941 whole entry): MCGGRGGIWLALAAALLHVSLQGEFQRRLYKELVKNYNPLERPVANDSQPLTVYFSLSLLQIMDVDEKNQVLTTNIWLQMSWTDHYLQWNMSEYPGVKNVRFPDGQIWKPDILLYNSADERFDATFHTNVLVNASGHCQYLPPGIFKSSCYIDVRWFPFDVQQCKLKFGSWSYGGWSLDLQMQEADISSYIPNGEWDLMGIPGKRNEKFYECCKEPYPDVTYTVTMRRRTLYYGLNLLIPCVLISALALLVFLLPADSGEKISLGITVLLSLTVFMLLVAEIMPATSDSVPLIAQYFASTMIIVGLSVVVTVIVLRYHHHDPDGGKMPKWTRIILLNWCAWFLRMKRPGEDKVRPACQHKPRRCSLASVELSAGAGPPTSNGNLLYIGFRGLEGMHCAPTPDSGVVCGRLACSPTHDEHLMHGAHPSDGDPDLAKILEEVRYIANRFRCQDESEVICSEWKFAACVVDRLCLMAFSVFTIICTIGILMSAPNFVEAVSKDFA
Neuronal acetylcholine receptor; alpha4/beta2, sequence (P09483 whole entry): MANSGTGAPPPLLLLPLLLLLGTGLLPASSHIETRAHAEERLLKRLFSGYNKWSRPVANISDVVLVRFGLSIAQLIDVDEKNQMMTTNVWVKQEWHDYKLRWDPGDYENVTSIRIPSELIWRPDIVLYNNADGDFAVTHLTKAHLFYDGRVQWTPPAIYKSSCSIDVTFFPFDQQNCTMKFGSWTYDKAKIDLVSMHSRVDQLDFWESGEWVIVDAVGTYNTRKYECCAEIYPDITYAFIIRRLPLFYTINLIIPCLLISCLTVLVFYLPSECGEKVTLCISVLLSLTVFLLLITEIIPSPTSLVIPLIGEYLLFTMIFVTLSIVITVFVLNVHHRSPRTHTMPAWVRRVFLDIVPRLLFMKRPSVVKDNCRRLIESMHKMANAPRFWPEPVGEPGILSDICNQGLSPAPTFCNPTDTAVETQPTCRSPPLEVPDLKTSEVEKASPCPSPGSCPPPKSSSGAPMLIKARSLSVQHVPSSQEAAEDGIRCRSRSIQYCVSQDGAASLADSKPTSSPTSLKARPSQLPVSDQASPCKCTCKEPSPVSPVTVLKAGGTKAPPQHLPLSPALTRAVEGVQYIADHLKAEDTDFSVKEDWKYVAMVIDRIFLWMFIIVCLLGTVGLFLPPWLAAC
Neuronal acetylcholine receptor; alpha4/beta2, sequence (P12390 whole entry): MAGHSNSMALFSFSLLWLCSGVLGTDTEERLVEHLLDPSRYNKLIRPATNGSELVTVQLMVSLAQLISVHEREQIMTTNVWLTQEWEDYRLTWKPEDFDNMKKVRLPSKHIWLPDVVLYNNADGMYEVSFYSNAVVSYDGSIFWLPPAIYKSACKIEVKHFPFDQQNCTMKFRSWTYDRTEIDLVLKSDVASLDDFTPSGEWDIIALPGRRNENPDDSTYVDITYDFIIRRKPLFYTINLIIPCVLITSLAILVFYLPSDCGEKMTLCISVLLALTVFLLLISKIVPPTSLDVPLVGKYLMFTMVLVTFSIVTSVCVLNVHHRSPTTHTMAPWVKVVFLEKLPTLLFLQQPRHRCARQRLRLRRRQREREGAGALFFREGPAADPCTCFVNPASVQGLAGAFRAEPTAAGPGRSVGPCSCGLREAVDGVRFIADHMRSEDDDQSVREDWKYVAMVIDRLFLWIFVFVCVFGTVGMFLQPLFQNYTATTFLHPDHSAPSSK

| Compound | Activity [1] | Activity [2] | Ki [3] | Activity [4] | Ki [5] | Activity [6] | Activity [7] |
| --- | --- | --- | --- | --- | --- | --- | --- |
| COC1=NO[C@@H]([C@@H]2CCCN2C)C1 | < 50% | < 50% | 2.9 µM | < 50% | 10.3 µM | < 50% | < 50% |
| CC1=NO[C@H]([C@@H]2CCCN2)C1 | < 50% | < 50% | 0.44 µM | < 50% | 5.1 µM | < 50% | < 50% |
| COC1=NO[C@@H]([C@@H]2CCCN2)C1 | < 50% | < 50% | 277 µM | < 50% | 28 µM | < 50% | < 50% |
| BrC1=NO[C@@H]([C@@H]2CCCN2)C1 | < 50% | < 50% | 35 µM | < 50% | 4.2 µM | < 50% | < 50% |
| COC1=NO[C@H]([C@@H]2CCCN2)C1 | < 50% | < 50% | 11.3 µM | < 50% | 50 µM | < 50% | < 50% |
| CC1=NO[C@@H]([C@@H]2CCCN2C)C1 | < 50% | < 50% | 325 µM | < 50% | 12 µM | < 50% | < 50% |
| CN1CCC[C@H]1[C@H]1CC(Br)=NO1 | < 50% | < 50% | 43 µM | < 50% | 3.8 µM | < 50% | < 50% |
| CC(C)(C)OC1=NO[C@H]([C@@H]2CCCN2)C1 | < 50% | < 50% | > 500 µM | < 50% | 184 µM | < 50% | < 50% |
| CC1=NO[C@@H]([C@@H]2CCCN2)C1 | < 50% | < 50% | 40 µM | < 50% | 18 µM | < 50% | < 50% |
